Data on 21 molecules can be found in ChEMBL document CHEMBL3286242, “Design, synthesis and biological evaluation of arylcinnamide hybrid derivatives as novel anticancer agents” (Eur J Med Chem, 2014).

Active and inactive are the calls of the source. No cut-off for these calls is given here.

One test has as its system HeLa. Put plainly: Cytotoxicity against human HeLa cells assessed as growth inhibition after 72 hrs by MTT assay. It counts as functional, cell-based. On the technique in general: Tetrazolium assays rely on reduction of a dye to a coloured formazan, in cell work by metabolically active cells.
The next test has as its system HT-29. Put plainly: Cytotoxicity against human HT-29 cells assessed as growth inhibition after 72 hrs by MTT assay. Format: functional, cell-based. As to conditions: HT-29, 72 h.
The test system of another test is LoVo. Kind of test: Cytotoxicity against human LoVo cells assessed as growth inhibition after 72 hrs by MTT assay. It counts as functional, cell-based.
The test system of a further test is CCRF-CEM. Kind of test: Cytotoxicity against human CEM cells assessed as growth inhibition after 72 hrs by MTT assay. It counts as functional, cell-based.
The subject of a further test is Jurkat. Kind of test: Cytotoxicity against human Jurkat cells assessed as growth inhibition after 72 hrs by MTT assay. Format: functional, cell-based.
Test [1] in a line: Cytotoxicity against human SEM cells assessed as growth inhibition after 72 hrs by MTT assay. Format: functional, cell-based.
The next test has as its system MCF7. Put plainly: Cytotoxicity against human MCF7 cells assessed as growth inhibition after 72 hrs by MTT assay. As to conditions: MCF7, 72 h. Format: functional, cell-based.
A further test deals with Tubulin (Bos taurus) (UniProt Q6B856+Q862L2+Q862F3). Put plainly: Inhibition of bovine brain tubulin polymerization at 20 uM by turbidimetry. The gist of the method: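 Purified bovine brain tubulin (10 μM) preincubated with compound in glutamate buffer at 30 °C, cooled to 0 °C, GTP added, then warmed to 30 °C in cuvettes; assembly followed turbidimetrically; concentrations up to 20 μM.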

Test [2] in a line: Cytotoxicity against human CEM/VBL100 cells assessed as growth inhibition after 72 hrs by MTT assay. Conditions: CEM/VBL100, 72 h. Format: functional, cell-based.

What is called IC50 is the concentration needed to halve the response being measured. Consider `C=C(Br)C(=O)Nc1cccc(/C=C/C(=O)Nc2ccc(SC(F)(F)F)cc2)c1`, for which the half-inhibitory concentration (IC50) in the test with HeLa was determined as 19000 nM; with HT-29, 39.8 µM; in the test on LoVo it was 29300 nM; in the test on CCRF-CEM, 15300 nM; in the test on Jurkat, 30100 nM; in [1], 12700 nM. The IC50 in the test on MCF7 was determined as 30100 nM.

As for `COc1cccc(/C=C/C(=O)Nc2cc(OC)c(OC)c(OC)c2)c1`, the 50% inhibitory concentration (IC50) with HeLa stood at 16500 nM; in the test on HT-29, 44.1 µM; with LoVo, 43000 nM; in the test on CCRF-CEM, 23400 nM; in the test with Jurkat, 12500 nM; in test [1], 18200 nM. For the same molecule, the 50% inhibitory concentration (IC50) with MCF7 was found to be 27000 nM.

As for `C=C(Br)C(=O)Nc1cccc(/C=C/C(=O)Nc2cccc(F)c2)c1`, the IC50 with HeLa was 1200 nM; with HT-29, 4.6 µM; in the test on LoVo it was 1000 nM; in the test on CCRF-CEM, 26000 nM; in the test on Jurkat it was 1000 nM; in test [1] it was 620 nM. Also, the half-inhibitory concentration (IC50) in the test on MCF7 turned out to be 3300 nM.

For the molecule `C=C(Br)C(=O)Nc1cccc(/C=C/C(=O)Nc2ccc(F)c(F)c2)c1`, the 50% inhibitory concentration (IC50) stood at 1900 nM in the test on HeLa; 8.7 µM in the test with HT-29; 540 nM with LoVo; 13 nM with CCRF-CEM; 550 nM in the test with Jurkat; 90 nM in test [1]. Besides, the IC50 in the test on MCF7 was found to be 2690 nM. Besides, at Tubulin (Bos taurus), the inhibition result was “inactive”.

As for `COc1cccc2c1C(=O)c1c(O)c3c(c(O)c1C2=O)C[C@@](O)(C(=O)CO)C[C@@H]3O[C@H]1C[C@H](N)[C@H](O)[C@H](C)O1` [DOXORUBICIN], in the test on LoVo, the half-inhibitory concentration (IC50) turned out to be 90 nM.

Consider `C=C(Br)C(=O)Nc1cccc(/C=C/C(=O)NCc2ccc(C)cc2)c1`, for which the IC50 in the test with HeLa was 1700 nM; in the test on HT-29, 2.7 µM; in the test on LoVo, 1900 nM; with CCRF-CEM it was 550 nM; in the test with Jurkat, 740 nM; in [1], 1300 nM. The IC50 in the test on MCF7 was determined as 2200 nM.

Regarding `C=C(Br)C(=O)Nc1cccc(/C=C/C(=O)Nc2ccc(OC)c(OC)c2)c1`, the half-inhibitory concentration (IC50) in the test with HeLa stood at 560 nM; in the test with HT-29, 1.9 µM; in the test on LoVo, 150 nM; in the test on CCRF-CEM, 21 nM; with Jurkat it was 190 nM; in test [1], 3 nM. In the test with MCF7, the IC50 was 2800 nM. Besides, the inhibition entry on Tubulin (Bos taurus) was “inactive”.

As to `C=C(Br)C(=O)Nc1cccc(/C=C/C(=O)Nc2cccc3ccccc23)c1`, the half-inhibitory concentration (IC50) is 1400 nM with HeLa; 6.5 µM in the test with HT-29; 1160 nM with LoVo; 1800 nM with CCRF-CEM; 680 nM in the test on Jurkat; 830 nM in [1]. In addition, the concentration for half-maximal inhibition (IC50) in the test on MCF7 worked out at 2800 nM.

For `C=C(Br)C(=O)Nc1cccc(/C=C/C(=O)Nc2ccc(OC(F)(F)F)cc2)c1`, the IC50 in the test on HeLa turned out to be 29000 nM; in the test on HT-29, 61.2 µM; in the test with LoVo it was 30300 nM; in the test on CCRF-CEM, 13000 nM; with Jurkat, 30300 nM; in test [1], 19300 nM. In addition, the IC50 with MCF7 came to 43300 nM.

In the case of `C=C(Br)C(=O)Nc1cccc(/C=C/C(=O)Nc2cc(OC)c(OC)c(OC)c2)c1`, the IC50 in the test on HeLa was determined as 880 nM; in the test on HT-29 it was 2.3 µM; in the test on LoVo, 140 nM; in the test with CCRF-CEM, 59 nM; in the test on Jurkat, 290 nM; in test [1] it was 18 nM. Moreover, the half-inhibitory concentration (IC50) in the test with MCF7 came out at 1800 nM. Moreover, the inhibition result at Tubulin (Bos taurus) is “inactive”.

In the case of `C=C(Br)C(=O)Nc1cccc(/C=C/C(=O)Nc2ccc(OC)cc2)c1`, the 50% inhibitory concentration (IC50) amounted to 790 nM in the test with HeLa; 2.3 µM in the test on HT-29; 550 nM in the test with LoVo; 26 nM in the test on CCRF-CEM; 470 nM in the test on Jurkat; 70 nM in test [1]. In the test on MCF7, the IC50 was 2500 nM. For the same molecule, the inhibition result at Tubulin (Bos taurus) is “inactive”.

Regarding `C=C(Br)C(=O)Nc1cccc(/C=C/C(=O)Nc2ccc(Cl)cc2)c1`, the IC50 with HeLa worked out at 2800 nM; in the test with HT-29 it was 7.9 µM; with LoVo, 5900 nM; in the test with CCRF-CEM, 460 nM; in the test on Jurkat it was 2600 nM; in test [1], 1190 nM. In the test with MCF7, the IC50 was found to be 11000 nM.

Consider `C=C(Br)C(=O)Nc1ccc(/C=C/C(=O)Nc2ccc(OC)cc2)cc1`, for which the IC50 in the test with HeLa was 1600 nM; in the test with HT-29, 3.1 µM; with LoVo, 60 nM; in the test with CCRF-CEM, 22 nM; with Jurkat it was 1400 nM; in test [1], 80 nM. The IC50 in the test with MCF7 amounted to 3000 nM.

Regarding `C=C(Br)C(=O)Nc1cccc(/C=C/C(=O)Nc2ccccc2)c1`, the IC50 in the test with HeLa was 7300 nM; in the test with HT-29 it was 16.6 µM; in the test on LoVo, 3900 nM; in the test on CCRF-CEM it was 190 nM; in the test with Jurkat, 5000 nM; in [1], 1100 nM. Also, the IC50 in the test on MCF7 stood at 27300 nM.

Consider `COc1cc(NC(=O)/C=C/c2cccc(N)c2)cc(OC)c1OC`, for which the IC50 with HeLa was 53100 nM; in the test on HT-29 it was 63.1 µM; in the test with LoVo, 45200 nM; in the test with CCRF-CEM, 40900 nM; in the test on Jurkat it was 43300 nM; in [1] it was 2810 nM. In addition, the IC50 in the test on MCF7 was found to be 55400 nM.

As for `C=C(Br)C(=O)Nc1cccc(/C=C/C(=O)Nc2cc(OC)cc(OC)c2)c1`, the IC50 is 2200 nM in the test with HeLa; 3.6 µM in the test with HT-29; 1210 nM with LoVo; 11 nM in the test on CCRF-CEM; 980 nM with Jurkat; 40 nM in [1]. For the same molecule, the IC50 with MCF7 is 3000 nM.

Turning to `C=C(Br)C(=O)Nc1cccc(/C=C/C(=O)Nc2ccc(OCC)cc2)c1`, the half-inhibitory concentration (IC50) was 2000 nM with HeLa; 3.4 µM in the test on HT-29; 850 nM in the test on LoVo; 98 nM with CCRF-CEM; 930 nM in the test on Jurkat; 180 nM in test [1]. Besides, the IC50 in the test on MCF7 worked out at 5500 nM.

With `COc1cc(NC(=O)/C=C/c2cccc(OCc3ccccc3)c2)cc(OC)c1OC`, the IC50 is 2200 nM in the test on HeLa; 3.6 µM with HT-29; 21700 nM with LoVo; 17300 nM with CCRF-CEM; 3500 nM in the test with Jurkat; 8500 nM in test [1]. For the same molecule, the half-inhibitory concentration (IC50) in the test on MCF7 was 2400 nM.

`C=C(Br)C(=O)Nc1cccc(/C=C/C(=O)Nc2ccc(C)cc2)c1`: the IC50 in the test on HeLa stood at 1500 nM; in the test with HT-29 it was 1.2 µM; with LoVo, 1500 nM; in the test on CCRF-CEM, 270 nM; with Jurkat it was 240 nM; in test [1], 190 nM. For the same molecule, the IC50 in the test on MCF7 is 2500 nM.

As for `C=C(Br)C(=O)Nc1cccc(/C=C/C(=O)Nc2ccc(F)cc2)c1`, the half-inhibitory concentration (IC50) with HeLa amounted to 16800 nM; in the test with HT-29, 36.6 µM; in the test with LoVo, 4800 nM; in the test with CCRF-CEM, 16600 nM; in the test on Jurkat, 6200 nM; in test [1], 8400 nM. Further, the concentration for half-maximal inhibition (IC50) in the test with MCF7 came out at 13600 nM.

For the molecule `CC[C@]1(O)C[C@@H]2CN(CCc3c([nH]c4ccccc34)[C@@](C(=O)OC)(c3cc4c(cc3OC)N(C)[C@H]3[C@@](O)(C(=O)OC)[C@H](OC(C)=O)[C@]5(CC)C=CCN6CC[C@]43[C@@H]65)C2)C1` [VINBLASTINE], the IC50 in [2] came out at 21 nM.
